# In ChEMBL document CHEMBL1133191, “Non-amidine-containing 1,2-dibenzamidobenzene inhibitors of human factor Xa with potent anticoagulant and antithrombotic activity” (J Med Chem, 2000):
# Columns and labels:
# [1] = target: Coagulation factor X (Homo sapiens) (UniProt P00742); experiment: Binding affinity for human Coagulation factor X
# Procedure, shortened: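 Apparent association constant with human factor Xa, determined by the method the paper cites. Each value is the mean of at least three separate experiments, with standard deviation under 20%.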
# Homo sapiens = species: Homo sapiens; experiment: Prothrombin time activity, concentration required to double the time of clot formation in the prothrombin time assay; type: functional
# Procedure, shortened: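 Prothrombin time clotting assay run as described in a cited reference. The value is the compound concentration (μM) that doubles the time to clot formation. It is the mean of at least three separate experiments, with standard deviation under 20%.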
# [2] = target: T1, Serine protease 1 (Bos taurus) (UniProt P00760); experiment: Measured for apparent association constant (binding affinity) for trypsin (bovine)
# T1 sequence (whole entry): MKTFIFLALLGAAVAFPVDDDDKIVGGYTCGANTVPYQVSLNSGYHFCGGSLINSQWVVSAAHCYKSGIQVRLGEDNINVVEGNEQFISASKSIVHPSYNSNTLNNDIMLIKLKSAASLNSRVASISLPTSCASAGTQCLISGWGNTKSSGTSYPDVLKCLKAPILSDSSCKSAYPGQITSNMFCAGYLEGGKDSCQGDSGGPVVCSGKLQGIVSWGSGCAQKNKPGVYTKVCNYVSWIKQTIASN
# [3] = target: Urokinase-type plasminogen activator (Homo sapiens) (UniProt P00749); experiment: Measured for apparent association constant (binding affinity) for Urokinase-type plasminogen activator
# [4] = target: Coagulation factor XI (Homo sapiens) (UniProt P03951); experiment: Measured for apparent association constant (binding affinity) for Coagulation factor XI
# Sequence of Coagulation factor XI (Homo sapiens) (P03951 19-387 limits assumed): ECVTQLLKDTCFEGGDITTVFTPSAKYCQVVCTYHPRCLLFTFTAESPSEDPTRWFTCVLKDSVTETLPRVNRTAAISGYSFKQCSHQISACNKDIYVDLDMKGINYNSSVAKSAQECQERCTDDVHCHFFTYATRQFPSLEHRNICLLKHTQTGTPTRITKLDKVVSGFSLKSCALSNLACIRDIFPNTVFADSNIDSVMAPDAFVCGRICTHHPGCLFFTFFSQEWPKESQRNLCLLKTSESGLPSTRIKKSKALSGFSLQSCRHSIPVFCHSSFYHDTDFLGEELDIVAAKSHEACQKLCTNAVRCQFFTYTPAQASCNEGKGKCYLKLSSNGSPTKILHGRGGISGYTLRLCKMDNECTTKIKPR
# Sequence of Coagulation factor XI (Homo sapiens) (P03951 388-625 limits assumed): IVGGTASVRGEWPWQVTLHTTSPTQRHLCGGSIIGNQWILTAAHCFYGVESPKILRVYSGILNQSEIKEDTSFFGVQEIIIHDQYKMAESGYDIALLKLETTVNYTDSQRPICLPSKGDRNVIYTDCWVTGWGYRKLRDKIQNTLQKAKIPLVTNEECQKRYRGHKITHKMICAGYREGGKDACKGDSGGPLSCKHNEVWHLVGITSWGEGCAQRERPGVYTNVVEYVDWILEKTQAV
# [5] = target: Prothrombin (Homo sapiens) (UniProt P00734); experiment: Measured for apparent association constant (binding affinity) for Coagulation factor II
# [6] = target: Plasminogen (Homo sapiens) (UniProt P00747); experiment: Measured for apparent association constant (binding affinity) for plasmin
# Sequence of Plasminogen (Homo sapiens) (P00747 whole entry, looked up): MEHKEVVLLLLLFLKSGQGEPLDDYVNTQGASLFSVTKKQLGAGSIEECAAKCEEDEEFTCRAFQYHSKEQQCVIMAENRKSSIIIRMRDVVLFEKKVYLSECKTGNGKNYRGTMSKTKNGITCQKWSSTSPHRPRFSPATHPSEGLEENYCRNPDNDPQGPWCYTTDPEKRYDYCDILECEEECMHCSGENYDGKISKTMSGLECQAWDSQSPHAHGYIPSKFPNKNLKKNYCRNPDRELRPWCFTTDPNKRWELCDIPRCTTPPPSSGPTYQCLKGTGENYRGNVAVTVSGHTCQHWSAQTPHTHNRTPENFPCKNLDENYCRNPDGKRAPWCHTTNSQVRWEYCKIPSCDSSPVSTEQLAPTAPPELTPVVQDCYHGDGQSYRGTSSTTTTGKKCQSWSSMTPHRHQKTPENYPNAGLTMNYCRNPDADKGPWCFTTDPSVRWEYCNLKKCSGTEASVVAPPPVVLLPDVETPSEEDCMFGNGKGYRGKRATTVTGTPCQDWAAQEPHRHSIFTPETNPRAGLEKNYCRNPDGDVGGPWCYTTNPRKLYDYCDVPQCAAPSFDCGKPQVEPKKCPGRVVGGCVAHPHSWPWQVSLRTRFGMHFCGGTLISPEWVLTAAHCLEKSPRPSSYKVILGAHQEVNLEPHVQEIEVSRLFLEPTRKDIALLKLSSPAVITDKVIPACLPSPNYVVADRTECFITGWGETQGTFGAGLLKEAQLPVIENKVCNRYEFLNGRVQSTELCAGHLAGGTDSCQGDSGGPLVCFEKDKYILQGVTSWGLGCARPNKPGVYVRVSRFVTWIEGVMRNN
# [7] = target: T2, Coagulation factor XII (Homo sapiens) (UniProt P00748); experiment: Measured for apparent association constant (binding affinity) for Coagulation factor XII
# T2 sequence (whole entry): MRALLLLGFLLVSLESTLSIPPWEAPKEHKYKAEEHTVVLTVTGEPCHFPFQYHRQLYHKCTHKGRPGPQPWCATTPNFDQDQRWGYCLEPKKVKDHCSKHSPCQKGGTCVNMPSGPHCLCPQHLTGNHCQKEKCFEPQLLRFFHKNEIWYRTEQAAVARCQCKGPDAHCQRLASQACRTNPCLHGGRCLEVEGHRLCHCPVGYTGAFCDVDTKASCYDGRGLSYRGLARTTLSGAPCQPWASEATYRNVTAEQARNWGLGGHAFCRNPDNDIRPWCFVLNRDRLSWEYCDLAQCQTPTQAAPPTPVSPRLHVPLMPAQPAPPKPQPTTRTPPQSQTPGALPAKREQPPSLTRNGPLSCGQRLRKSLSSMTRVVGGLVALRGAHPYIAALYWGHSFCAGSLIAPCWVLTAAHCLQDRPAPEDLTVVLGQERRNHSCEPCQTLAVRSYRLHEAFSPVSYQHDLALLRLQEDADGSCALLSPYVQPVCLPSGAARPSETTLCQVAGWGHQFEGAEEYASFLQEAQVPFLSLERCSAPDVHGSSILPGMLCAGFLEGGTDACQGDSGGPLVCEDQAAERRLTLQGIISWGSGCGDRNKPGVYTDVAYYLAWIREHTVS
# [8] = target: Vitamin K-dependent protein C (Homo sapiens) (UniProt P04070); experiment: Measured for apparent association constant (binding affinity) for activated protein C
# Sequence of Vitamin K-dependent protein C (Homo sapiens) (P04070 43-197 limits assumed): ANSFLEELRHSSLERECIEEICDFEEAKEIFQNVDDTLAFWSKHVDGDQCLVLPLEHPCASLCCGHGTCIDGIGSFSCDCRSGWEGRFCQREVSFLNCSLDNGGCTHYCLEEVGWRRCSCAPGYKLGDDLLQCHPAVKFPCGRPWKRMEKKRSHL
# Sequence of Vitamin K-dependent protein C (Homo sapiens) (P04070 212-461 limits assumed): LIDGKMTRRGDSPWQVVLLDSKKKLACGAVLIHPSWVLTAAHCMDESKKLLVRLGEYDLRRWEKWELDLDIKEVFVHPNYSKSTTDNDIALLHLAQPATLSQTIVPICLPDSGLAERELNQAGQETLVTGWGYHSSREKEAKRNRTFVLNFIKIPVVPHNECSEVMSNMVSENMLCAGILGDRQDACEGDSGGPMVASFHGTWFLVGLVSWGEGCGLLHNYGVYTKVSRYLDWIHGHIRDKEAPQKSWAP
# [9] = Measured for apparent association constant (binding affinity) for Factor IIa
# [10] = target: Tissue-type plasminogen activator (Homo sapiens) (UniProt P00750); experiment: Measured for apparent association constant (binding affinity) for Tissue type plasminogen activator
# Sequence of Tissue-type plasminogen activator (Homo sapiens) (P00750 36-562 limits assumed): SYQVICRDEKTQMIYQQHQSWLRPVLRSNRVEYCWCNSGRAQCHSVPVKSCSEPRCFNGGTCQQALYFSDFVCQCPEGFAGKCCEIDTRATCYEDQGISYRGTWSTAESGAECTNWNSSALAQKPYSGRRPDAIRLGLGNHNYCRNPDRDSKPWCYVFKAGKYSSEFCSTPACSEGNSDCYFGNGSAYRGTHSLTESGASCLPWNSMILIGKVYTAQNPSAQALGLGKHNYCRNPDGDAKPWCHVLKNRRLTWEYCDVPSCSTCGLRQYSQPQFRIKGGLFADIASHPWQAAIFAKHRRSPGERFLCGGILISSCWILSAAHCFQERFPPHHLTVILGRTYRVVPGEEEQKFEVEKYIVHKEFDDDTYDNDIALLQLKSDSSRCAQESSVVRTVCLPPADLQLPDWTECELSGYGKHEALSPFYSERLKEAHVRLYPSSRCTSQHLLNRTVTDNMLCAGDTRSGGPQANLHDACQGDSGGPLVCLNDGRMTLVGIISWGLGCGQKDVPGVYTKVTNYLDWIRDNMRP
# Sequence of Coagulation factor X (Homo sapiens) (P00742 41-179 limits assumed): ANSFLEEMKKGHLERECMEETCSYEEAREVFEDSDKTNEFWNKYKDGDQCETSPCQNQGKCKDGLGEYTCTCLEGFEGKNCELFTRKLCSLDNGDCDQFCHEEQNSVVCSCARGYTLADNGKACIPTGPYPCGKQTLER
# Sequence of Coagulation factor X (Homo sapiens) (P00742 235-488 limits assumed): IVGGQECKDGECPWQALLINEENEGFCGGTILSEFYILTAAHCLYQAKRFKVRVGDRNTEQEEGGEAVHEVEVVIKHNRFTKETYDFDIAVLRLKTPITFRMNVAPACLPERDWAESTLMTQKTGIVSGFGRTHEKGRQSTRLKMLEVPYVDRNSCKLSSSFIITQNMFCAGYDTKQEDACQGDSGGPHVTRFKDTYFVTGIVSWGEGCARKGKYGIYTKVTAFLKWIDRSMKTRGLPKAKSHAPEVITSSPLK
Compound,K ass [1],PT (Homo sapiens) [µM],further results
COc1ccc(C(=O)Nc2ccc(O)cc2NC(=O)c2ccc(C(C)(C)C)cc2)cc1,6.6e+06 l M-1,> 50,–
COc1ccc(C(=O)Nc2ccccc2NC(=O)C2CCN(c3ccncc3)CC2)cc1,2.3e+06 l M-1,9.7,–
CC(C)(C)c1ccc(C(=O)Nc2cc(C(=O)O)ccc2NC(=O)c2cccc(C(=N)N)c2)cc1,4.7e+08 l M-1,0.83,–
COc1ccc(C(=O)Nc2ccccc2NC(=O)NC2CCN(c3ccncc3)CC2)cc1,1.2e+07 l M-1,2.4,–
COc1ccc(C(=O)Nc2ccccc2NC(=O)c2ccc(-c3ccncc3)cc2)cc1,9.2e+06 l M-1,9.5,–
COc1ccc(C(=O)Nc2ccccc2NC(=O)OCC2CCN(c3ccncc3)CC2)cc1,2e+07 l M-1,1.9,–
COc1ccc(C(=O)Nc2ccccc2NC(=O)OC2CCN(c3ccncc3)CC2)cc1,1.7e+07 l M-1,2.6,–
COc1ccc(C(=O)Nc2ccccc2NC(=O)OCCC2CCN(c3ccncc3)CC2)cc1,2.5e+06 l M-1,> 15,–
O=C(NCC1CCN(c2ccncc2)CC1)Nc1ccccc1NC(=O)c1ccccc1,5.9e+06 l M-1,6.2,–
O=C(NCC1CCN(c2ccncc2)CC1)Nc1ccccc1NC(=O)c1ccc(Cl)cc1,1e+08 l M-1,0.58,K ass [2]: < 10000 l M-1; K ass [3]: < 10000 l M-1; K ass [4]: < 10000 l M-1; K ass [5]: 60000 l M-1; K ass [6]: 90000 l M-1; K ass [7]: < 10000 l M-1; K ass [8]: < 10000 l M-1
CCOc1ccc(C(=O)Nc2ccccc2NC(=O)NCC2CCN(c3ccncc3)CC2)cc1,1.5e+07 l M-1,2.6,–
CC(C)(C)c1ccc(C(=O)Nc2ccccc2NC(=O)NCC2CCN(c3ccncc3)CC2)cc1,40000 l M-1,–,–
COc1ccc(C(=O)Nc2ccccc2NC(=O)NCC2CCN(c3ccncc3)CC2)cc1,6.2e+07 l M-1,0.96,K ass [2]: < 10000 l M-1; K ass [3]: < 10000 l M-1; K ass [4]: < 10000 l M-1; K ass [6]: < 10000 l M-1; K ass [7]: < 10000 l M-1; K ass [9]: < 10000 l M-1; K ass [8]: < 10000 l M-1; K ass [10]: < 10000 l M-1
